According to ChEMBL document CHEMBL4425094, “Novel Benzo[a]quinolizidine Analogs Induce Cancer Cell Death through Paraptosis and Apoptosis” (J Med Chem, 2016):

Columns and labels:
[1] = tested on: MDA-MB-231; assay: Cytotoxicity against human MDA-MB-231 cells assessed as cell growth inhibition after 24 hrs by MTT assay; type: functional, cell-based; settings: MDA-MB-231, 24 h
Method in brief: (§1)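 Cells seeded 24 h in RPMI 1640 + 10% FBS. RWPE-1 was kept in K-SFM with bovine pituitary extract and EGF. Cells then exposed to compounds for 24 h at 37 °C, 5% CO2, with DMSO vehicle and docetaxel as positive control. MTT added for 4 h, absorbance read at 570 nm. Triplicate runs, IC50 reported as mean of three experiments.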

[2] = tested on: HeLa; assay: Cytotoxicity against human HeLa cells assessed as cell growth inhibition after 24 hrs by MTT assay; type: functional, cell-based; method in brief: as §1
[3] = tested on: K562; assay: Cytotoxicity against human K562 cells assessed as cell growth inhibition after 24 hrs by MTT assay; type: functional, cell-based; settings: K562, 24 h; method in brief: as §1
[4] = tested on: PC-3; assay: Cytotoxicity against human PC3 cells assessed as cell growth inhibition after 24 hrs by MTT assay; type: functional, cell-based; settings: PC-3, 24 h; method in brief: as §1
[5] = tested on: DU-145; assay: Cytotoxicity against human DU145 cells assessed as cell growth inhibition after 24 hrs by MTT assay; type: functional, cell-based; settings: DU-145, 24 h; method in brief: as §1
[6] = tested on: MCF7; assay: Cytotoxicity against human MCF7 cells assessed as cell growth inhibition after 24 hrs by MTT assay; type: functional, cell-based; settings: MCF7, 24 h; method in brief: as §1
[7] = tested on: RWPE-1; assay: Cytotoxicity against human RWPE1 cells assessed as cell growth inhibition after 24 hrs by MTT assay; type: cell-based; settings: RWPE-1, 24 h; method in brief: as §1

SMILES | IC50 [1] | IC50 [2] | IC50 [3] | IC50 [4] | IC50 [5] | IC50 [6] | IC50 [7]
O=[N+]([O-])c1ccc([C@@H]2C[C@H](O)C[C@H]3c4cc(OCc5ccccc5)c(OCc5ccccc5)cc4CCN23)cc1 | > 20 µM | > 20 µM | > 20 µM | > 20 µM | > 20 µM | > 20 µM | > 20 µM
CCC[C@@H]1C[C@@H](O)/C=C\C(CC)[C@H]2c3cc(OCc4ccccc4)c(OCc4ccccc4)cc3CCN12 (stereo partly drawn) | 2.72 µM | 3.43 µM | 5.61 µM | – | – | – | –
COc1cc([C@@H]2C[C@H](O)C[C@H]3c4cc(OCc5ccccc5)c(OCc5ccccc5)cc4CCN23)cc(OC)c1OC | > 20 µM | > 20 µM | > 20 µM | > 20 µM | > 20 µM | > 20 µM | > 20 µM
CC[C@@H]1CC(=O)C[C@H]2c3cc(OCc4ccccc4)c(OCc4ccccc4)cc3CCN12 (relative stereo) | > 20 µM | > 20 µM | > 20 µM | > 20 µM | > 20 µM | > 20 µM | > 20 µM
COc1cc2c(cc1OC)[C@@H]1C[C@H](O)C[C@@H](c3ccccc3)N1CC2 | > 20 µM | > 20 µM | > 20 µM | > 20 µM | > 20 µM | > 20 µM | > 20 µM
CCC[C@@H]1CC(=O)C/C=C(/CC)[C@H]2c3cc(OCc4ccccc4)c(OCc4ccccc4)cc3CCN12 (relative stereo) | > 20 µM | > 20 µM | > 20 µM | > 20 µM | > 20 µM | > 20 µM | > 20 µM
Oc1cc2c(cc1O)[C@@H]1C[C@@H](O)C[C@@H](c3ccccc3)N1CC2 | > 20 µM | > 20 µM | > 20 µM | > 20 µM | > 20 µM | > 20 µM | > 20 µM
O=C1C[C@@H](c2ccccc2)N2CCc3cc4c(cc3[C@@H]2C1)OCO4 (relative stereo) | > 20 µM | > 20 µM | > 20 µM | > 20 µM | > 20 µM | > 20 µM | > 20 µM
Cc1cc(C)cc(COc2cc3c(cc2OCc2cc(C)cc(C)c2)[C@@H]2CC(=O)C[C@@H](C)N2CC3)c1 (relative stereo) | > 20 µM | > 20 µM | > 20 µM | > 20 µM | > 20 µM | > 20 µM | > 20 µM
CC[C@@H]1CC(=O)C/C=C(/C)[C@H]2c3cc(OCc4ccccc4)c(OCc4ccccc4)cc3CCN12 (relative stereo) | > 20 µM | > 20 µM | > 20 µM | > 20 µM | > 20 µM | > 20 µM | > 20 µM
CCC[C@@H]1CC(=O)C[C@H]2c3cc(OCc4ccccc4)c(OCc4ccccc4)cc3CCN12 (relative stereo) | > 20 µM | > 20 µM | > 20 µM | > 20 µM | > 20 µM | > 20 µM | > 20 µM
C[C@@H]1C[C@@](C)(O)C[C@H]2c3cc(OCc4cc(F)cc(F)c4)c(OCc4cc(F)cc(F)c4)cc3CCN12 | 2.81 µM | 1.29 µM | 1.13 µM | 1.29 µM | 1.33 µM | 1.98 µM | 4.45 µM
C[C@@H]1C[C@@H](O)C[C@H]2c3cc(OCc4ccccc4)c(OCc4ccccc4)cc3CCN12 | 1.15 µM | 2.66 µM | 1.52 µM | 2.81 µM | 2.18 µM | 2.2 µM | 1.84 µM
O[C@H]1C[C@@H](c2ccccc2)N2CCc3cc4c(cc3[C@@H]2C1)OCO4 | > 20 µM | > 20 µM | > 20 µM | > 20 µM | > 20 µM | > 20 µM | > 20 µM
COc1cc2c(cc1OC)[C@@H]1C[C@@H](O)C[C@@H](c3ccccc3)N1CC2 | > 20 µM | > 20 µM | > 20 µM | > 20 µM | > 20 µM | > 20 µM | > 20 µM
O=[N+]([O-])c1ccc([C@@H]2C[C@@H](O)C[C@H]3c4cc(OCc5ccccc5)c(OCc5ccccc5)cc4CCN23)cc1 | > 20 µM | > 20 µM | > 20 µM | > 20 µM | > 20 µM | > 20 µM | > 20 µM
C[C@@H]1CC(=O)C[C@H]2c3cc(OCc4cc(C(F)(F)F)cc(C(F)(F)F)c4)c(OCc4cc(C(F)(F)F)cc(C(F)(F)F)c4)cc3CCN12 (relative stereo) | > 20 µM | > 20 µM | > 20 µM | > 20 µM | > 20 µM | > 20 µM | > 20 µM
CCC[C@@H]1C[C@H](O)C[C@H]2c3cc(OCc4ccccc4)c(OCc4ccccc4)cc3CCN12 | 6.72 µM | 5.49 µM | 3.88 µM | – | – | – | –
